The molecules below were run on Canis familiaris (assay: The cardiac contractile force was determined after 1.0 mg/kg administration with 20 mg/kg pentobarbital in the dog heart-lung preparation.).
Type: functional, Canis lupus familiaris
Outline: (§1)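 Isolated dog heart-lung preparation from mongrel dogs of either sex (11–19 kg), anesthetized with sodium pentobarbital 35 mg/kg iv. A strain gauge arch on the right ventricle recorded contractile force, EKG lead II gave heart rate, a left atrial cannula and transducer gave LAP, and an extracorporeal flow meter gave aortic flow. Failure was induced by adding pentobarbital to the blood reservoir, then compound was added to the reservoir; readings at 10 min. Five preparations; means ± SE; ANOVA.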

SMILES | Cardiac contractile force [g]
CCCC(C)C1(CC)C(=O)NC(=O)NC1=O (stereo not drawn) [PENTOBARBITAL] | 32.2

What follows are molecules tested on Canis familiaris (assay: Pharmacological activity for Contractile force, +30% in anesthetized dog was determined after intravenous administration).
Type: functional, Canis lupus familiaris
Outline: (§2)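 Anesthetized dogs; contractile force recorded by a left-ventricular Walton-Brodie strain gauge arch, heart rate from lead II EKG, plus blood pressure. Stabilized at least 30 min, then at least three iv doses given, one compound per animal, with return to basal between doses. Doses for +30% force, +15% rate and −20% BP were extrapolated from dose-response curves; geometric mean where repeated.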

SMILES | Equieffective dose [mg/kg]
Cc1nc(O)[nH]c1C(=O)c1ccc(N2CCN(C)CC2)cc1 | >10
Cc1[nH]c(O)nc1C(=O)c1ccc(O)cc1 | 0.25
Cc1[nH]c(O)nc1C(=O)c1ccc(N2CCCCC2)cc1 | >10
Cc1[nH]c(O)nc1C(=O)c1ccccc1 | 0.23
Cc1[nH]c(O)nc1C(=O)c1ccco1 | 1.05
CSc1ccc(C(=O)c2[nH]c(=O)[nH]c2C)cc1 [ENOXIMONE] | 0.12
CC(=O)n1c(C)c(C(=O)c2ccc(F)cc2)n(C(C)=O)c1=O | 1
COc1ccc(C(=O)c2[nH]c(O)nc2C)cc1OC | 0.4
O=C(c1ccccc1)c1c[nH]c(O)n1 | 3.91
Cc1[nH]c(O)nc1C(=O)c1ccc(Cl)c(Cl)c1 | 0.7
Cc1[nH]c(O)nc1C(=O)c1ccc(N2CCCC2)cc1 | >10
Cc1[nH]c(O)nc1C(=O)c1ccccc1Cl | 0.48
Cc1[nH]c(O)nc1C(=O)c1ccc(Cl)cc1 | 0.18
Cc1[nH]c(O)nc1C(=O)c1ccc(F)cc1 | 0.38
COc1ccc(C(=O)c2nc(O)n(C)c2C)cc1 | >10
Cc1[nH]c(O)nc1C(=O)c1cccs1 | 0.28

SMILES | Equieffective dose [mg/kg]
CC(=O)n1c(C)c(C(=O)c2ccccc2)n(C(C)=O)c1=O | 3
COc1ccc(C(=O)c2c(C)n(C)c(=O)n2C)cc1 | 4.7
CCc1[nH]c(O)nc1C(=O)c1ccc(SC)cc1 | 0.07
COc1ccc(C(=O)c2c[nH]c(O)n2)cc1 | 0.78
Cc1c(C(=O)c2ccc(N(C)C)cc2)n(C(=O)C(C)C)c(=O)n1C(=O)C(C)C | 2.45
CSc1ccc(C(=O)c2c[nH]c(O)n2)cc1 | 0.5
CCc1[nH]c(O)nc1C(=O)c1cccs1 | 0.41
Cc1[nH]c(O)nc1C(=O)c1ccccc1O | 3.28
CCCc1[nH]c(O)nc1C(=O)c1ccc(SC)cc1 | 1.13
O=C(c1c[nH]c(O)n1)c1cccs1 | 0.72
O=C(c1c[nH]c(O)n1)c1ccco1 | 1.84
CC(=O)n1c(C)c(C(=O)c2ccc(N(C)C)cc2)n(C(C)=O)c1=O | 0.36
CCc1[nH]c(O)nc1C(=O)c1ccc(OC)c(OC)c1 | 0.18
Cc1nc(O)[nH]c1C(=O)c1ccc(N(C)C)cc1 | 0.36
CCc1[nH]c(O)nc1C(=O)c1ccc(OC)cc1 | 0.15
Cc1[nH]c(O)nc1C(=O)c1ccc(N2CCOCC2)cc1 | 1.2

Each molecule was assayed on Canis familiaris (assay: The cardiac output was determined after 1.0 mg/kg administration with 20 mg/kg pentobarbital in the dog heart-lung preparation.).
Type: functional, Canis lupus familiaris
Outline: as §1

SMILES | Cardiac output [mL/min]
CCCC(C)C1(CC)C(=O)NC(=O)NC1=O (stereo not drawn) [PENTOBARBITAL] | 613

What follows are molecules tested on Canis familiaris (assay: The change in mean arterial blood pressure was determined after 0.1 ug/kg iv administration in dog.).
Type: functional, Canis lupus familiaris
Outline: (§3)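 Anesthetized dogs: a Walton-Brodie strain gauge arch sutured to the left ventricle recorded contractile force, and blood pressure was recorded, after at least 30 min stabilization. Isoproterenol 0.1 μg/kg iv was given to controls or to dogs pretreated with propranolol 0.5 mg/kg iv. The value is the % change from pre-dose control; N = 6 per group; means ± SE; Student's t test.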

SMILES | Change [%]
CC(C)NCC(O)c1ccc(O)c(O)c1 (stereo not drawn) [ISOPROTERENOL] | -27

What follows are molecules tested on Canis familiaris (assay: Pharmacological activity for Blood pressure, -20% in anesthetized dog was determined after intravenous administration).
Type: functional, Canis lupus familiaris
Outline: as §2

SMILES | Equieffective dose [mg/kg]
Cc1nc(O)[nH]c1C(=O)c1ccc(N2CCN(C)CC2)cc1 | >10
Cc1[nH]c(O)nc1C(=O)c1ccc(O)cc1 | 2.6
Cc1[nH]c(O)nc1C(=O)c1ccc(N2CCCCC2)cc1 | >10
Cc1[nH]c(O)nc1C(=O)c1ccccc1 | 2.55
Cc1[nH]c(O)nc1C(=O)c1ccco1 | 0.72
CSc1ccc(C(=O)c2[nH]c(=O)[nH]c2C)cc1 [ENOXIMONE] | 0.55
CC(=O)n1c(C)c(C(=O)c2ccc(F)cc2)n(C(C)=O)c1=O | 2.5
COc1ccc(C(=O)c2[nH]c(O)nc2C)cc1OC | 2
O=C(c1ccccc1)c1c[nH]c(O)n1 | 4.4
Cc1[nH]c(O)nc1C(=O)c1ccc(Cl)c(Cl)c1 | 2.1
Cc1[nH]c(O)nc1C(=O)c1ccc(N2CCCC2)cc1 | 4.5
Cc1[nH]c(O)nc1C(=O)c1ccccc1Cl | 2.1
Cc1[nH]c(O)nc1C(=O)c1ccc(Cl)cc1 | 0.29
Cc1[nH]c(O)nc1C(=O)c1ccc(F)cc1 | 1.03
COc1ccc(C(=O)c2nc(O)n(C)c2C)cc1 | >10
Cc1[nH]c(O)nc1C(=O)c1cccs1 | 2.5

SMILES | Equieffective dose [mg/kg]
CC(=O)n1c(C)c(C(=O)c2ccccc2)n(C(C)=O)c1=O | 6.5
COc1ccc(C(=O)c2c(C)n(C)c(=O)n2C)cc1 | 2.6
CCc1[nH]c(O)nc1C(=O)c1ccc(SC)cc1 | 0.28
COc1ccc(C(=O)c2c[nH]c(O)n2)cc1 | 3.1
Cc1c(C(=O)c2ccc(N(C)C)cc2)n(C(=O)C(C)C)c(=O)n1C(=O)C(C)C | >10
CCc1[nH]c(O)nc1C(=O)c1cccs1 | 1.6
Cc1[nH]c(O)nc1C(=O)c1ccccc1O | 4.5
CCCc1[nH]c(O)nc1C(=O)c1ccc(SC)cc1 | 2.3
O=C(c1c[nH]c(O)n1)c1cccs1 | 3.7
O=C(c1c[nH]c(O)n1)c1ccco1 | 4.2
CC(=O)n1c(C)c(C(=O)c2ccc(N(C)C)cc2)n(C(C)=O)c1=O | >3
CCc1[nH]c(O)nc1C(=O)c1ccc(OC)c(OC)c1 | 2.35
Cc1nc(O)[nH]c1C(=O)c1ccc(N(C)C)cc1 | >3
CCc1[nH]c(O)nc1C(=O)c1ccc(OC)cc1 | 0.62
Cc1[nH]c(O)nc1C(=O)c1ccc(N2CCOCC2)cc1 | 6.4

The molecules below were run on Canis familiaris (assay: The stroke volume was determined after 1.0 mg/kg administration with 20 mg/kg pentobarbital in the dog heart-lung preparation.).
Type: functional, Canis lupus familiaris
Outline: as §1

SMILES | Stroke volume [mL]
CCCC(C)C1(CC)C(=O)NC(=O)NC1=O (stereo not drawn) [PENTOBARBITAL] | 4.6

These molecules were tested on Canis familiaris (assay: The left atrial pressure was determined after 1.0 mg/kg administration with 20 mg/kg pentobarbital in the dog heart-lung preparation.).
Type: functional, Canis lupus familiaris, Cardiac atrium
Outline: as §1

SMILES | Left atrial pressure [mmHg]
CCCC(C)C1(CC)C(=O)NC(=O)NC1=O (stereo not drawn) [PENTOBARBITAL] | 12.1

The molecules below were run on Canis familiaris (assay: Pharmacological activity for heart rate +15% in anesthetized dog was determined after intravenous administration).
Type: functional, Canis lupus familiaris
Outline: as §2

SMILES | Equieffective dose [mg/kg]
Cc1nc(O)[nH]c1C(=O)c1ccc(N2CCN(C)CC2)cc1 | 9.1
Cc1[nH]c(O)nc1C(=O)c1ccc(O)cc1 | 1.3
Cc1[nH]c(O)nc1C(=O)c1ccc(N2CCCCC2)cc1 | >10
Cc1[nH]c(O)nc1C(=O)c1ccccc1 | 1.55
Cc1[nH]c(O)nc1C(=O)c1ccco1 | 3.3
CSc1ccc(C(=O)c2[nH]c(=O)[nH]c2C)cc1 [ENOXIMONE] | 1.5
CC(=O)n1c(C)c(C(=O)c2ccc(F)cc2)n(C(C)=O)c1=O | >8
COc1ccc(C(=O)c2[nH]c(O)nc2C)cc1OC | 1.05
O=C(c1ccccc1)c1c[nH]c(O)n1 | 4
Cc1[nH]c(O)nc1C(=O)c1ccc(Cl)c(Cl)c1 | 4
Cc1[nH]c(O)nc1C(=O)c1ccc(N2CCCC2)cc1 | 8.5
Cc1[nH]c(O)nc1C(=O)c1ccccc1Cl | 2.2
Cc1[nH]c(O)nc1C(=O)c1ccc(Cl)cc1 | 4
Cc1[nH]c(O)nc1C(=O)c1ccc(F)cc1 | >3
COc1ccc(C(=O)c2nc(O)n(C)c2C)cc1 | >10
Cc1[nH]c(O)nc1C(=O)c1cccs1 | 5.4

SMILES | Equieffective dose [mg/kg]
CC(=O)n1c(C)c(C(=O)c2ccccc2)n(C(C)=O)c1=O | >10
COc1ccc(C(=O)c2c(C)n(C)c(=O)n2C)cc1 | >10
CCc1[nH]c(O)nc1C(=O)c1ccc(SC)cc1 | 0.54
COc1ccc(C(=O)c2c[nH]c(O)n2)cc1 | 1.85
Cc1c(C(=O)c2ccc(N(C)C)cc2)n(C(=O)C(C)C)c(=O)n1C(=O)C(C)C | >10
CSc1ccc(C(=O)c2c[nH]c(O)n2)cc1 | 1.05
CCc1[nH]c(O)nc1C(=O)c1cccs1 | 1.45
Cc1[nH]c(O)nc1C(=O)c1ccccc1O | >10
CCCc1[nH]c(O)nc1C(=O)c1ccc(SC)cc1 | 3
O=C(c1c[nH]c(O)n1)c1cccs1 | >10
O=C(c1c[nH]c(O)n1)c1ccco1 | 4.3
CC(=O)n1c(C)c(C(=O)c2ccc(N(C)C)cc2)n(C(C)=O)c1=O | >3
CCc1[nH]c(O)nc1C(=O)c1ccc(OC)c(OC)c1 | >3
Cc1nc(O)[nH]c1C(=O)c1ccc(N(C)C)cc1 | 2.2
CCc1[nH]c(O)nc1C(=O)c1ccc(OC)cc1 | 0.23
Cc1[nH]c(O)nc1C(=O)c1ccc(N2CCOCC2)cc1 | >10

These molecules were tested on Canis familiaris (assay: The change in cardiac contractile force was determined after 0.1 ug/kg iv administration in dog.).
Type: functional, Canis lupus familiaris, Heart
Outline: as §3

SMILES | Change [%]
CC(C)NCC(O)c1ccc(O)c(O)c1 (stereo not drawn) [ISOPROTERENOL] | 133

These molecules were tested on Canis familiaris (assay: The stroke work was determined after 1.0 mg/kg administration with 20 mg/kg pentobarbital in the dog heart-lung preparation.).
Type: functional, Canis lupus familiaris
Outline: as §1

SMILES | Stroke work [g]
CCCC(C)C1(CC)C(=O)NC(=O)NC1=O (stereo not drawn) [PENTOBARBITAL] | 3

Each molecule was assayed on Canis familiaris (assay: The heart rate was determined after 1.0 mg/kg administration with 20 mg/kg pentobarbital in the dog heart-lung preparation.).
Type: functional, Canis lupus familiaris
Outline: as §1

SMILES | Heart rate [beats min-1]
CCCC(C)C1(CC)C(=O)NC(=O)NC1=O (stereo not drawn) [PENTOBARBITAL] | 133

— ChEMBL document CHEMBL1121991, “4-Aroyl-1,3-dihydro-2H-imidazol-2-ones, a new class of cardiotonic agents” (1982)
